Source: ChEMBL document CHEMBL4680077, “Differentiation of skeletal osteogenic progenitor cells to osteoblasts with 3,4-diarylbenzopyran based amide derivatives: Novel osteogenic agents” (Eur J Med Chem, 2016)
The source made the active and inactive calls. The calls are words filed in the database; no cut-off is given here.

How the values were obtained:
Calvarial osteoblast [1] = experiment: Induction of osteoblast differentiation in mouse calvarial osteoblast assessed as increase in ALP activity using PNPP as substrate at 0.000001 to 1 uM incubated activity for 48 hrs by spectrophotometric analysis relative to control; type: functional, cell-based; details: dose lower 1e-06 µM, dose upper 1.0 µM
Mus musculus [2] = experiment: In vivo osteogenic activity in ovariectomized BALB/c mouse assessed as increase in femur bone volume density administered via oral gavage for 1 month by microCT imaging analysis; type: functional, organism-based; details: time 1.0 months
Summary of the method: (§1)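 Ovariectomized female balb/c mice, 8 weeks old, 10 per group, received 1.0 or 10.0 mg kg-1 once daily by oral gavage (gum acacia vehicle) for 4 weeks, alongside sham and Ovx vehicle groups. Femurs were scanned by microCT. BV/TV, Tb.N and Tb.Sp were derived by the mean intercept length method. Mean ± SE.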

Mus musculus [3] = experiment: In vivo osteogenic activity in ovariectomized BALB/c mouse assessed as increase in trabecular number administered via oral gavage for 1 month by microCT imaging analysis; type: functional, organism-based; details: time 1.0 months; summary of the method: as §1
Mus musculus [4] = experiment: In vivo osteogenic activity in ovariectomized BALB/c mouse assessed as decrease in trabecular spacing administered via oral gavage for 1 month by microCT imaging analysis; type: functional, organism-based; details: time 1.0 months; summary of the method: as §1
Calvarial osteoblast [5] = experiment: Induction of osteoblast differentiation in mouse calvarial osteoblast assessed as increase in ERbeta expression at 10 nM incubated for 48 hrs by Western blot analysis; type: functional, cell-based
Summary of the method: (§2)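 Calvarial osteoblasts at 60–70% confluence were treated ± compound for 48 h, with 100 pM E2 as positive control. Lysates (30 µg protein) were resolved on 10% SDS-PAGE, transferred to PVDF and probed for ER-α and ER-β with HRP secondaries and ECL detection. Bands were quantified by densitometry normalized to β-actin.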

Calvarial osteoblast [6] = experiment: Induction of osteoblast differentiation in mouse calvarial osteoblast assessed as increase in ERalpha expression at 10 nM incubated for 48 hrs by Western blot analysis; type: functional, cell-based; summary of the method: as §2

## CCCCN(C)C(=O)CCCOc1ccc([C@H]2c3ccc(OC)cc3OC(C)(C)[C@@H]2c2ccccc2)cc1
Calvarial osteoblast [1]
  Activity: Active

## COc1ccc2c(c1)OC(C)(C)[C@H](c1ccccc1)[C@H]2c1ccc(OCCCCC(=O)NCc2ccccn2)cc1
Calvarial osteoblast [1]
  Activity: Active

## COc1ccc2c(c1)OC(C)(C)[C@H](c1ccccc1)[C@H]2c1ccc(OCCCCCC(=O)NCc2ccccn2)cc1
Calvarial osteoblast [1]
  Activity: Active

## C[C@]12CC[C@@H]3c4ccc(O)cc4CC[C@H]3[C@@H]1CC[C@@H]2O
Mus musculus [2]
  Activity: Active
Mus musculus [3]
  Activity: Active
Mus musculus [4]
  Activity: Active
Calvarial osteoblast [5]
  Activity: Active
Calvarial osteoblast [6]
  Activity: inactive

## CCCCN(C)C(=O)CCCOc1ccc(C2=C(c3ccccc3)C(C)(C)Oc3cc(OC)ccc32)cc1
Calvarial osteoblast [1]
  Activity: Active
